Reference: ChEMBL document CHEMBL1148202, “Lasonolides C-g, five new lasonolide compounds from the sponge Forcepia sp” (J Nat Prod, 2004)

Key:
Type in all cases: functional, cell-based
[1] = test system: A549; test: Cytotoxicity against human A549 cells
Procedure, shortened: (§1)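 Human tumour cell lines (A549 lung adenocarcinoma, PANC-1 pancreatic, NCI/ADR-RES […], formerly MCF-7/ADR) obtained from ATCC. In vitro proliferation inhibition run by a previously described protocol. Each sample assayed at least three times to derive the final IC50.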

[2] = test system: PANC-1; test: Cytotoxicity against human PANC1 cells; procedure, shortened: as §1
[3] = test system: NCI/ADR-RES; test: Cytotoxicity against human NCI/ADR-RES cells; procedure, shortened: as §1

SMILES	IC50 [1]	IC50 [2]	IC50 [3]
C=C(CCC(C)C)COC(=O)[C@H](O)C/C=C\C[C@@H]1O[C@@H]2/C=C/C/C=C/C(C)=C\[C@H]3O[C@@H](C/C=C/C=C/C(=O)O[C@H](C2)[C@@]1(C)CO)C[C@H](O)[C@H]3C [LASONOLIDE A]	8.6 nM	89 nM	490 nM
C=C(COC(=O)[C@H](O)C/C=C\C[C@@H]1O[C@@H]2/C=C/C/C=C/C(C)=C\[C@H]3O[C@@H](C/C=C/C=C/C(=O)O[C@H](C2)[C@@]1(C)CO)C[C@H](O)[C@H]3C)C(O)CC(C)C (stereo partly drawn) [LASONOLIDE C]	130 nM	380 nM	1120 nM
CC1=C/[C@H]2O[C@@H](C/C=C/C=C/C(=O)O[C@@H]3C[C@@H](/C=C/C\C=C\1)O[C@@H](C/C=C\CCO)[C@]3(C)CO)C[C@H](O)[C@H]2C [LASONOLIDE D]	4500 nM	4890 nM	> 9000 nM
CCOC(=O)[C@H](O)C/C=C\C[C@@H]1O[C@@H]2/C=C/C/C=C/C(C)=C\[C@H]3O[C@@H](C/C=C/C=C/C(=O)O[C@H](C2)[C@@]1(C)CO)C[C@H](O)[C@H]3C [LASONOLIDE E]	310 nM	570 nM	> 8000 nM
C=C(COC(=O)[C@H](O)C/C=C\C[C@@H]1O[C@@H]2/C=C/C/C=C/C(C)=C\[C@H]3O[C@@H](C/C=C/C=C/C(=O)O[C@H](C2)[C@@]1(C)COC(=O)CCCCCCCCCCC)C[C@H](O)[C@H]3C)C(O)CC(C)C (stereo partly drawn) [LASONOLIDE G]	> 6000 nM	> 6000 nM	> 6000 nM
CC1=C/[C@H]2O[C@@H](C/C=C/C=C/C(=O)O[C@@H]3C[C@@H](/C=C/C\C=C\1)O[C@@H](C/C=C\C[C@@H](O)C(=O)O)[C@]3(C)CO)C[C@H](O)[C@H]2C [LASONOLIDES F]	> 9000 nM	15600 nM	> 9000 nM
